Measured values published in ChEMBL document CHEMBL1150589, “New sesquiterpenoids from the root of Guatteria multivenia” (J Nat Prod, 2002).
In brackets after ≈: the same amount, converted by molar mass.

Columns and labels:
Staphylococcus aureus [1] = assay: Antimicrobial activity against Staphylococcus aureus; assay type: functional, organism-based
Outline: (§1)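 Antimicrobial assay run per an earlier method. Both IC50 and MIC were reported in µg/mL. Amphotericin B was the positive control for C. albicans and C. neoformans.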

Candida albicans = assay: Antimicrobial activity against Candida albicans; assay type: functional, organism-based; outline: as §1
Cryptococcus neoformans = assay: Antimicrobial activity against Cryptococcus neoformans; assay type: functional, organism-based; outline: as §1
Staphylococcus aureus [2] = assay: Antimicrobial activity against methicillin-resistant Staphylococcus aureus; assay type: functional, organism-based
[3] = Inhibition of Candida albicans secreted aspartic protease
Outline: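 SAP inhibition assay run per an earlier method, with IC50 reported in µg/mL. Pepstatin A was the positive control.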

| Compound | IC50 (Staphylococcus aureus [1]) [µg/mL] | MIC (Staphylococcus aureus [1]) [µg/mL] | IC50 (Candida albicans) [µg/mL] | MIC (Candida albicans) [µg/mL] | IC50 (Cryptococcus neoformans) [µg/mL] | MIC (Cryptococcus neoformans) [µg/mL] | IC50 (Staphylococcus aureus [2]) [µg/mL] | MIC (Staphylococcus aureus [2]) [µg/mL] | IC50 [3] [µg/mL] |
| --- | --- | --- | --- | --- | --- | --- | --- | --- | --- |
| O=C1c2ccccc2-c2c3c(cc4ccnc1c24)OCO3 [LIRIODENINE] | 2 (≈ 7.27 µM) | 3.13 (≈ 11.4 µM) | 3.5 (≈ 12.7 µM) | 6.25 (≈ 22.7 µM) | 2 (≈ 7.27 µM) | 12.5 (≈ 45.4 µM) | 2 (≈ 7.27 µM) | 3.13 (≈ 11.4 µM) | – |
| O=C(O)c1cn(C2CC2)c2cc(N3CCNCC3)c(F)cc2c1=O [CIPROFLOXACIN] | 0.07 (≈ 0.211 µM) | 0.39 (≈ 1.18 µM) | – | – | – | – | – | 3.13 (≈ 9.45 µM) | – |
| CC(C)CC(=O)N[C@H](C(=O)N[C@H](C(=O)N[C@@H](CC(C)C)[C@@H](O)CC(=O)N[C@@H](C)C(=O)N[C@@H](CC(C)C)[C@@H](O)CC(=O)O)C(C)C)C(C)C [PEPSTATIN] | – | – | – | – | – | – | – | – | 0.006 (≈ 0.00875 µM) |
| COc1ccc2c(c1)C(=O)c1nccc3cc4c(c-2c13)OCO4 [ATHEROSPERMIDINE] | – | – | – | – | – | – | – | – | 45 (≈ 147 µM) |
| C[C@@H]1[C@H](O)[C@@H](C)/C=C/C=C/C=C/C=C/C=C/C=C/C=C/[C@H](O[C@@H]2O[C@H](C)[C@@H](O)[C@H](N)[C@@H]2O)C[C@@H]2O[C@](O)(C[C@@H](O)C[C@@H](O)[C@H](O)CC[C@@H](O)C[C@@H](O)CC(=O)O[C@H]1C)C[C@H](O)[C@H]2C(=O)O [AMPHOTERICIN B] | – | – | 0.06 (≈ 0.0649 µM) | – | 0.3 (≈ 0.325 µM) | 0.63 (≈ 0.682 µM) | – | – | – |
